Data from PubChem BioAssay AID651647 (Sanford-Burnham Center for Chemical Genomics, 2012).
The whole screen tested about 360,000 compounds, of which about 220 (0.061%) were called active. The list comes from a sample in which actives are over-represented; it also holds similar structures and randomly drawn compounds. A number with no mark means an inactive call.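 Rule for the calls: active = GFP/RFP ratio change of at least 30% with cell ATP level not reduced by more than half and red fluorescence within 50% of control; inactive = the rest, inconclusive results apart.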

molecular target: Matrix metalloproteinase-14 (Homo sapiens) (UniProt P50281); assay: blockers of MT1-MMP proenzyme processing, primary screen, HT1080 RFP-PRO-GFP cells, GFP/RFP fluorescence (AID 651647); conditions: overnight, at 20 µM, stronger effect = higher value, percent of plate control window, DMSO zero
Summary of the method: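 Read-out: GFP/RFP fluorescence ratio; Test system: RFP-PRO-GFP reporter HT1080 cells; Compound dosing: single-point 20 µM compound, 1% DMSO; Times: overnight compound exposure at 37 °C.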

Compound | GFP/RFP ratio change
CCOC(=O)C1(O)CC(C)=NN1C(=O)c1cccc(Br)c1 (stereo not drawn) | 7.72%
CC(Sc1nncs1)C(=O)NCc1ccc2c(c1)OCO2 (stereo not drawn) | 2.24%
CC(=O)c1cc2c(cc1NC(=O)CN1CCCCCC1)OCO2 | -5.12%
Cc1ccc(NC(=O)COc2coc(CN3CCc4ccccc4C3)cc2=O)cc1Cl | -6.33%
O=C(CCc1ccccc1F)N1CCN(c2ccccc2)CC1 | -1.03%
CC1(C)OC(=O)C2=C(C[C@@H](C3CCCCC3)O[C@@H]2c2ccc(Cl)cc2)O1 | -0.857%
COc1ccc(NC2CCCN(C(=O)c3ccccc3-c3ncc[nH]3)C2)cc1 (stereo not drawn) | 3.89%
O=C(COC(=O)c1ccc(S(=O)(=O)N2CCCCCC2)cc1)Nc1ccccc1C(F)(F)F | -2.08%
CC(Sc1nc2cc(Cl)ccc2s1)C(=O)Nc1ccc2c(c1)OCO2 (stereo not drawn) | 3.37%
O=P(O)(CP(=O)(c1ccccc1)c1ccccc1)c1ccccc1O | 2.61%
COCCCNC(=O)CN1C(=O)CSc2ccc(S(=O)(=O)N3CCOCC3)cc21 | -2.33%
CCc1cc(-c2nnn(CCC3COCCO3)c2CC)ccc1-c1cn(Cc2ccc3ccccc3c2)nn1 (stereo not drawn) | 2.05%
Cc1ccc(NC(=O)CSc2nnc(CNC(=O)c3ccccc3F)o2)cc1Cl | 3.87%
O=C1c2ccccc2C(=O)N1CC1c2ccccc2CCN1S(=O)(=O)c1ccccc1 (stereo not drawn) | -1.81%
Cc1cn(C2CC(O)C(CO)O2)c(=O)n(CCCc2ccccc2)c1=O (stereo not drawn) | 5.06%
CC1CCCCC12NC(=O)N(CC(=O)OCc1c(F)cccc1Cl)C2=O (stereo not drawn) | -0.886%
CCN(c1ccccc1)S(=O)(=O)c1ccc2[nH]c(=O)[nH]c2c1 | -1.12%
CS(=O)(=O)c1ccc2nnn(OCC(=O)Nc3cccc(C#N)c3)c2c1 | 0.844%
CC1(C)CN(Cc2cccnc2)C(=O)[C@H]1CC(=O)Nc1ccc(Br)cc1 | -0.506%
CCC1=C(OC(=O)N(CC)CC)N2C(=O)OC(=NCC3CC3)[C@]2(C)[C@H]2C1=CC[C@H]1C(=O)N(CC(=O)OC)C(=O)[C@H]12 | -1.64%
Cc1cc(OCc2ccc(C(=O)Nc3ccc(C(=O)O)cc3)o2)ccc1Cl | 1.24%
Cc1cccc(C)c1NC(=O)C1(C)c2cccc[n+]2CC(=O)N1Cc1cccs1 (stereo not drawn) | -3.13%

Compound | GFP/RFP ratio change
CCOc1ccc(NC(=O)CN(C)C(=O)CSc2ccccc2)cc1OCC | -8.63%
CCCCCc1ccc(-c2ccc(C(=O)O)cc2)nc1 | 0.418%
O=C(CSc1ccc(C(F)(F)F)cc1[N+](=O)[O-])NCCOc1ccccc1 | -0.0162%
COCCNC(=O)COc1ccc(N(C)S(=O)(=O)c2ccc3ccccc3c2)cc1 | 0.935%
CN1c2ccc([N+](=O)[O-])cc2C(C)(C)C12C=Cc1cc(C(=O)O)ccc1O2 (stereo not drawn) | 0.611%
COc1ccc2c(c1)C=CC1(O2)N(CCO)c2ccccc2C1(C)C (stereo not drawn) | 52% (active)
N#CCSc1nc2ccc(N3CCOCC3)cc2c(=O)n1CCc1ccccc1 | 9.47%
CC(=O)c1nn(-c2ccc(C)cc2)cc1C(=O)c1cccc(Br)c1 | 0.8%
Cc1nn(C)c(Oc2ccccc2)c1CCNS(=O)(=O)c1ccc(F)cc1 | 0.853%
CCN1CCN(c2c(Cl)cccc2NC(=O)c2ccc(Br)o2)CC1 | 6.59%
CCCCCCCCOC1OC(CO)C(O)C(O)C1NC(C)=O (stereo not drawn) | 0.0413%
CCn1cc(CCC(=O)NCc2ccc(F)cc2)c2ccccc21 | 1.53%
CC1(C)CC(=O)NC=C(c2ccccc2)C1 | 0.817%
Cc1cc(=O)oc2c1ccc1ccccc12 | 0.0995%
CCOC(=O)C1C(c2ccc(OC)c(OC)c2)c2c([nH][nH]c2=O)CC1(C)O (stereo not drawn) | 4.39%
CC(C)[C@H](NC(=O)N1CCn2c1nc1ccccc12)C(=O)NCCc1ccccc1 | 1.13%
CCc1ccc(-c2cc3c(=O)n(CC(=O)NCCCN4CCN(Cc5ccccc5)CC4)nc(C)n3n2)cc1 | -3.13%
COC(=O)c1cnc(Nc2cc(C)ccc2OC)c2ccccc12 | -1.73%
C[C@@H]1CN([C@@H](C)CO)C(=O)c2cc(Br)cnc2O[C@@H]1CN(C)C(=O)C1CCCCC1 | 5.19%
CN(C)c1ccc(NC(=O)CN2C3CCCC2CC(NC(=O)c2ccccc2)C3)cc1 (stereo not drawn) | 6.85%
O=C(CSc1nnc(-c2ccoc2)o1)N1CCOCC1 | -1.67%
